MrgX1 antag – blocks BAM8-22 activation of human MrgX1 receptor; Q96LB2; MRGX1-HEK293 calcium flux, Fluo-4, BAM8-22 antagonism; stronger effect = lower value; B-score at 10 µM; 310,000 compounds, 1.3% hits; AID 588676;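 active = calcium-response B-score plate-corrected more than 3 library SD below zero, starting fluorescence within 5 deviations, no agonist response on first addition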;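 also: peak minus trough fluorescence over baseline after final BAM8-22 challenge near maximal dose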
Target sequence (Q96LB2 whole entry, looked up): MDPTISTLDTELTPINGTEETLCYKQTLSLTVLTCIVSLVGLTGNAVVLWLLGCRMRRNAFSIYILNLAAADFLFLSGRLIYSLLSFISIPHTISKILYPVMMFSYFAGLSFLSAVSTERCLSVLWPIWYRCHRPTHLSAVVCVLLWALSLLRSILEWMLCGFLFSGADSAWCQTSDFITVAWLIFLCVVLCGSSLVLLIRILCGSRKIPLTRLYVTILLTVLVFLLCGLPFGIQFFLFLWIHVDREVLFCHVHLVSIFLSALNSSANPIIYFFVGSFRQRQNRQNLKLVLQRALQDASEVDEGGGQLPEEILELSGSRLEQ
RGS4 act – RGS4 potentiation or activation | B-score at 10 µM | 310,000 compounds, 0.92% hits | HEK293 M3R/inducible RGS4, carbachol calcium flux Fluo4; stronger effect = lower value;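 active = B-score of the integrated calcium signal more than 4 SD below the library mean, with starting fluorescence not abnormally high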;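 also: negative B-score means reduced calcium response which marks RGS4 activation or potentiation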
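Reagent: ECmax carbachol challenge; Test system: M3R-expressing HEK293 line, RGS4 induced by doxycycline; Schedule: overnight RGS4 induction, 30 min dye load 37 °C, 20 min compound RT; Detection: calcium dye Fluo4 fluorescence; Read-out: Agonist-evoked peak-minus-minimum fluorescence over baseline, integrated ratio, B score.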
RGS4 inh – inhibitors of human RGS4. P49798. HEK293 M3R/RGS4 inducible, Fluo-4 calcium flux; stronger effect = higher value; triggered by carbachol at its EC20. B-score at 10 µM. 310,000 compounds, 0.45% hits. AID 463165;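 active = B-score, a plate-corrected calcium signal, over three deviations above library mean, with baseline fluorescence within five deviations of library mean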;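 also: RGS4 expression induced by doxycycline in cells with stable M3 receptor; B-score is computed from the integrated fluorescence ratio over baseline after carbachol; higher B-score means a larger calcium signal and so more RGS4 inhibition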
Target sequence (P49798 whole entry, looked up): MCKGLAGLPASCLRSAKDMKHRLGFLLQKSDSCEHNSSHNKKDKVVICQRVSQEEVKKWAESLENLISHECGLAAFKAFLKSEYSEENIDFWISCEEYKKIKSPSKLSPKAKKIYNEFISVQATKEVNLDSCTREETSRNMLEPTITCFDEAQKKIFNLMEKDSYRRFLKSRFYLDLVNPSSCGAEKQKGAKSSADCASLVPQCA
MrgX1 agonist – activates human MrgX1 receptor signaling; Q96LB2; MrgX1-HEK293 cells, Fluo-4 calcium fluorescence, agonist mode; stronger effect = higher value; B-score at 10 µM; 310,000 compounds, 0.44% hits;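 active = calcium response B-score plate-corrected fluorescence ratio at least 3 library SD, with starting fluorescence B-score inside 5 SD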
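Test system: HEK293 cells stably expressing human MrgX1 receptor; Input: fifteen thousand cells per well; Dosing: compound delivered in addition one of three; Schedule: overnight seeding, then 1 h dark dye loading; Technique: Fluo-4 NW calcium fluorescence; Measure: B-scored fluorescence response ratio; Controls: positive and negative controls per plate.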
MrgX1 allo act – human MrgX1 positive allosteric modulation, primary screen; 310,000 compounds, 0.63% hits; MrgX1-HEK293, Fluo-4 calcium flux, FDSS; stronger effect = higher value; B-score at 10 µM;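 active = plate-corrected calcium response at least 3 library SD above typical, normal starting fluorescence, not activating the receptor alone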;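 also: compound read alongside a low EC10 to EC30 dose of BAM8-22 agonist; peak minus trough fluorescence over baseline measured at the second addition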
MrgX1 antag conf – human MrgX1 receptor antagonism, re-confirmation screen; shares compounds with MrgX1 antag; MrgX1-HEK293, BAM8-22 calcium flux, Fluo-4; stronger effect = lower value; remaining BAM8-22 calcium response % of control (stronger effect = lower value), % at 10 µM; 2,300 compounds, 19% hits;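 active = remaining agonist calcium response no higher than 100% minus 3 SD of agonist-only control wells, with starting fluorescence near control levels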;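 also: agonist BAM8-22 given at a near maximal EC90 to ECmax level; peak minus minimum fluorescence divided by baseline after agonist addition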
HEK293 Ca flux – MrgX1 antagonist counter-screen hit in parental HEK293 cells; fluorescence ratio F(max-min)/F0 at 10 µM; Fluo-4 calcium fluorescence, FDSS; AID 624111; 4,000 compounds, 2% hits; shares compounds with MrgX1 antag;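 active = duplicate-averaged calcium fluorescence ratio at least three times the standard deviation of buffer wells, a nonspecific response in parental cells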
HEK293 Ca counter – counter-screen for MrgX1 allosteric activators: effect in parental HEK293 cells; 4,000 compounds, 0.4% hits; fluorescence ratio F(max-min)/F0 at 10 µM; parental HEK293 calcium flux, Fluo-4 fluorescence ratio; stronger effect = higher value; shares compounds with MrgX1 antag; AID 624114;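 active = calcium fluorescence ratio, averaged over duplicates, at least 3 SD of the buffer-well ratio, meaning a nonspecific response in receptor-free cells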;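 also: untransfected parental HEK293 lacking MrgX1 used as counterscreen for MrgX1 allosteric activators; fluorescence change taken during the second addition on a kinetic imager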
HEK293 Ca cntr2 – MrgX1 activator counter-screen hit in parental HEK293 cells; fluorescence ratio F(max-min)/F0 at 10 µM; 4,000 compounds, 8.7% hits; Fluo-4 calcium fluorescence (FDSS); stronger effect = higher value; shares compounds with MrgX1 antag;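 active = calcium fluorescence ratio at least three times the spread of buffer wells, meaning a non-specific response in parental cells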
* hit, by the source's call; i = inactive; x = not tested or not shown. Rows were chosen to be rich in hits. Some 3.5% of all compounds tested hit in one or more screens of this group.

SMILES | MrgX1 antag | RGS4 act | RGS4 inh | MrgX1 agonist | MrgX1 allo act | MrgX1 antag conf | HEK293 Ca flux | HEK293 Ca counter | HEK293 Ca cntr2
COc1ccc(OC)c(-c2nc(C(=O)NCC3CCCO3)cc3c2[nH]c2ccccc23)c1 (configuration not stated) | i | i | i | i | i | x | x | x | x
CCN(C(=O)CSc1nc2ccccc2o1)C1CCS(=O)(=O)C1 (configuration not stated) | -4.7* | i | i | i | i | i | i | i | i
O=C(Cn1cnc2c(oc3ccccc32)c1=O)c1ccccc1 | -8.2* | i | i | i | i | i | i | i | i
CCOC(=O)C1CCN(C(=O)CCc2ccccc2)CC1 | -7.9* | i | i | i | i | i | i | i | i
COc1ccc(C2NC(=S)NC3=C2CCc2cc(OC)ccc23)cc1 (configuration not stated) | i | i | i | i | i | x | x | x | x
O=C(COc1cc(Cl)ccc1Cl)Nc1nnc(C2CC2)s1 | -4.6* | i | i | i | i | i | i | i | i
O=C(CCCN1C(=O)/C(=C\c2cccs2)SC1=S)Nc1cccnc1 | i | i | i | i | i | x | x | x | x
O=C(NCC1CCCN1S(=O)(=O)c1cccs1)c1ccc(Cl)cc1 (configuration not stated) | -5.7* | i | i | i | i | i | i | i | i
COc1cc(C2SCC(=O)N2Cc2ccccc2)cc(OC)c1OC (configuration not stated) | i | i | i | i | i | x | x | x | x
CC(C)NC(=O)NC(=O)COc1ncnc2sccc12 | -4.9* | i | i | i | i | i | i | i | i
COc1ccc(NC(=O)N2CCCC2C(=O)NCc2ccc(F)cc2)cc1 (configuration not stated) | -13* | i | i | i | i | i | i | i | i
CC(NC(=O)CNC(=O)C(Cc1ccccc1)NC(=O)OCc1ccccc1)C(N)=O (configuration not stated) | i | i | i | i | i | x | x | x | x
CC(C)c1ccc(/C=C(\c2nc3ccccc3[nH]2)S(=O)(=O)c2ccccc2)cc1 | i | i | i | i | i | x | x | x | x
CCc1cc(=O)[nH]c(SCc2ccc(C)cc2)n1 | -4.7* | i | i | i | i | i | i | i | i
N#C/C(=C\N1CCN(Cc2ccc3c(c2)OCO3)CC1)c1nc2ccccc2s1 | i | i | i | i | i | x | x | x | x
CCC(C)(C)C1CCc2[nH]nc(C(=O)NCCNC(=O)OC(C)(C)C)c2C1 (configuration not stated) | i | x | x | i | i | x | x | x | x
O=C(Cn1nc(-c2ccc3c(c2)OCCO3)ccc1=O)Nc1cccc(NC(=O)c2ccccn2)c1 | i | i | i | i | i | x | x | x | x
CCC(C(=O)Nc1c2c(nn1C(C)(C)C)CS(=O)(=O)C2)c1ccccc1 (configuration not stated) | -8.1* | i | i | i | i | i | i | i | i
CC1CN(CCCCOc2cccc(Oc3ccccc3)c2)CC(C)O1 (configuration not stated) | i | i | i | i | i | x | x | x | x
CCOC(=O)c1cnc(-n2nc(C)cc2C)nc1NC1CCCCC1 | -4.9* | i | i | i | i | 67%* | i | i | i
Nc1c(C(=O)Nc2ccc(Br)cc2)sc2nc(-c3ccco3)ccc12 | i | i | i | i | i | x | x | x | x
O=C(CSc1nc2ccccc2c(=O)n1-c1ccc(F)cc1F)Nc1ccc(N2CCOCC2)cc1 | i | i | i | i | i | x | x | x | x
CN(C)C/C=C(\c1ccc(Br)cc1)c1cccnc1 | -4.9* | x | x | i | i | i | i | i | i
CN1CCN(S(=O)(=O)c2ccc(NC(=O)Cc3cccs3)cc2)CC1 | -4.7* | i | i | i | i | i | i | i | 51*
COc1cc(/C=N/NC(=O)c2ccc(O)cc2)ccc1OCC(=O)N1CC(C)OC(C)C1 (configuration not stated) | i | i | i | i | i | x | x | x | x
SMILES | MrgX1 antag | RGS4 act | RGS4 inh | MrgX1 agonist | MrgX1 allo act | MrgX1 antag conf | HEK293 Ca flux | HEK293 Ca counter | HEK293 Ca cntr2
NC(=S)Nc1ccc(Cl)cc1Cl | -6.5* | i | i | i | i | i | i | i | i
CCc1noc(C)c1C(=O)Nc1ccc(Cl)c(S(=O)(=O)N2CCCCC2)c1 | i | i | i | i | i | x | x | x | x
COc1ccc(N/C(=C(/C(Cl)=C(Cl)Cl)[N+](=O)[O-])n2nnc3ccccc32)cc1 | i | i | i | i | i | x | x | x | x
COc1ccc(Sc2ccccc2CN(C)C)cc1OC | i | i | i | i | i | x | x | x | x
Oc1ccc(Nc2nc(NCC3CCCO3)c3ccccc3n2)cc1 (configuration not stated) | x | i | i | x | x | x | x | x | x
CC1CC(NS(=O)(=O)c2cc3c4c(c2)CCN4C(=O)CC3)CC(C)(C)C1 (configuration not stated) | i | i | i | i | i | x | x | x | x
Cc1ccccc1SCC(=O)OCC(=O)Nc1sccc1C(N)=O | i | i | i | i | i | x | x | x | x
Cc1oc2c(CN(C)C)c(O)ccc2c(=O)c1-c1ccc2ccccc2n1 | -8.6* | i | i | i | i | i | i | i | i
CN(C)S(=O)(=O)n1cc(/C=C(\NC(=O)c2ccccc2)C(=O)N2CCCC2)c2ccccc21 | i | i | i | i | i | x | x | x | x
CCOc1ccccc1N1CCN(C(=O)c2ccncc2)CC1 | i | i | i | i | i | x | x | x | x
COc1ccc(Cc2nnc(NS(C)(=O)=O)s2)cc1 | -6.4* | i | i | i | i | i | i | i | i
COc1ccc(C(=O)N/C(=C\c2cn(C)c3ccccc23)C(=O)N2CCN(C)CC2)cc1OC | i | i | i | i | i | x | x | x | x
CCOc1c(C)cnc2c1c(=O)n(Cc1ccccc1F)c(=O)n2C | i | i | i | i | i | x | x | x | x
CCn1cnc2cc(NCc3ccc(C)cc3)ccc21 | -4.6* | i | i | i | i | i | i | i | i

Bioassay records from PubChem BioAssay.
